Measured values as given in ChEMBL document CHEMBL4376838, “Discovery of Novel Celastrol Derivatives as Hsp90-Cdc37 Interaction Disruptors with Antitumor Activity” (J Med Chem, 2019).
pIC50: −log10 of the molar value. The source made the active and inactive calls. The calls are words filed in the database; no cut-off is given here.

Key:
A549 [1] = experiment: Induction of cell cycle arrest in human A549 cells assessed as accumulation at G2 phase at 0.4 uM incubated for 24 hrs by PI staining based flow cytometric analysis (reference value: 19.37%); type: functional
Method in brief: (§1)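 A549 cells (4×10^5 per 6 cm dish) were grown 24 h, then exposed to compound (0.2, 0.4, 0.8 μM) or DMSO for 24 h. Cells fixed in 75% ethanol at −20 °C for at least 12 h, treated with RNase A at 37 °C for 30 min, then stained with PI for 15 min in the dark. Analysed by flow cytometry, mean ± SD, n = 3.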

A549 [2] = experiment: Induction of cell cycle arrest in human A549 cells assessed as accumulation at G1 phase at 0.4 uM incubated for 24 hrs by PI staining based flow cytometric analysis (reference value: 60.14%); type: functional; method in brief: as §1
A549 [3] = experiment: Induction of cell cycle arrest in human A549 cells assessed as increase in accumulation at G0/G1 phase incubated for 24 hrs by PI staining based flow cytometric analysis; type: functional; method in brief: as §1
[4] = biological target: T1, Hsp90 co-chaperone Cdc37 (Homo sapiens) (UniProt Q16543); experiment: Binding affinity to Cdc37 in human A549 cells assessed as inhibition of HSP90-Cdc37 interaction by measuring increase in BAX protein level at 1.25 to 5 uM incubated for 12 hrs by Western blot analysis; type: cell-based
T1 sequence (whole entry): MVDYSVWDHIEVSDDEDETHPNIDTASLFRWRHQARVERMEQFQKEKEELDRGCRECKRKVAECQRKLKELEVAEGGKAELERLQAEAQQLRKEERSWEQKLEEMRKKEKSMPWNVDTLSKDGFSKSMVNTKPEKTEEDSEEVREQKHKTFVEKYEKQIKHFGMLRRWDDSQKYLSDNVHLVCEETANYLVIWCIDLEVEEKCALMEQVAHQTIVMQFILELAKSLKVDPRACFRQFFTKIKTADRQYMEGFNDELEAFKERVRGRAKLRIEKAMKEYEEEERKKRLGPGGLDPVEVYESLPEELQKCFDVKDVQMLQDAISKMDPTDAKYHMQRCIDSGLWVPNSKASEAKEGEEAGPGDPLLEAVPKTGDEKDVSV
Method in brief: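 A549 cells (5×10^5 per 6 cm dish) were allowed to settle 12 h, then treated with DMSO or compound at the indicated concentrations for 12 h. Lysates were adjusted to 3 mg/ml protein by BCA and resolved on 10% SDS-PAGE, then Western blotted. β-actin or Hsp90 served as the loading control. Three separate experiments, mean ± SD.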

A549 [5] = experiment: Induction of apoptosis in human A549 cells assessed as late apoptotic cells at 0.3 uM incubated for 48 hrs by Annexin V-FITC and PI staining based flow cytometric analysis (reference value: 3.0%); type: functional
A549 [6] = experiment: Induction of apoptosis in human A549 cells assessed as late apoptotic cells at 0.6 uM incubated for 48 hrs by Annexin V-FITC and PI staining based flow cytometric analysis (reference value: 3.0%); type: functional
A549 [7] = experiment: Induction of apoptosis in human A549 cells assessed as necrotic cells at 1.2 uM incubated for 48 hrs by Annexin V-FITC and PI staining based flow cytometric analysis (reference value: 1.0%); type: functional
Method in brief: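 A549 cells (4×10^5 per 6 cm dish) cultured 24 h, then treated 48 h with compound or DMSO. Cells gently harvested, washed twice in cold PBS, resuspended in binding buffer with Annexin V and PI, stained 15 min at room temperature in the dark, analysed by flow cytometry. Mean ± SD, n = 3.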

[8] = biological target: T1, Hsp90 co-chaperone Cdc37 (Homo sapiens); experiment: Binding affinity to full length CDC37 (unknown origin) assessed as reduction in absorption at 440 nm reaching equilibrium within 15 mins at 100 uM by UV absorption analysis; conditions: in the assay text read “within 5 mins” for “within 15 mins”
Method in brief: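 Compound (100 μM) mixed with GSH (100 μM), Cdc37 (1.5 μM) or Hsp90 (1.5 μM) in PBS containing 1% DMSO, incubated at 37 °C for 0, 5, 15 and 30 min. UV spectra scanned 200-500 nm, with absorbance at 440 nm compared against the 0 min value (A/A0). Mean ± SD, n = 3.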

A549 [9] = experiment: Induction of apoptosis in human A549 cells assessed as early apoptotic cells at 0.3 uM incubated for 48 hrs by Annexin V-FITC and PI staining based flow cytometric analysis (reference value: 0.5%); type: functional
A549 [10] = experiment: Antiproliferative activity against human A549 cells assessed as inhibition of cell growth at 1.5 uM incubated for 48 hrs by MTT assay relative to control; type: functional; conditions: A549, 48 h, read-out: GI
[11] = biological target: T1, Hsp90 co-chaperone Cdc37 (Homo sapiens); experiment: Inhibition of Cdc37 in human A549 cells assessed as disruption of HSP90 alpha-Cdc37 interaction by measuring decrease in Cdc37 protein level at 5 uM incubated for 6 hrs by immunoprecipitation based immunoblot analysis; type: cell-based
Method in brief: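 A549 cells (5×10^5 per 6 cm dish) were grown 24 h, then treated with 5 μM compound or DMSO for 6 h. Lysates were immunoprecipitated with Hsp90α antibody, and co-precipitated Cdc37 and Hsp90 were detected by Western blot. Mean ± SD, n = 3.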

A549 [12] = experiment: Antiproliferative activity against human A549 cells assessed as inhibition of cell growth incubated for 48 hrs by MTT assay; type: functional, cell-based; conditions: A549, 48 h
Method in brief: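 MTT read-out. Cells seeded at 5.0 × 10⁴ cells/ml and cultured 24 h, then exposed to the drug over a range of concentrations for 48 h, with matching DMSO as control. MTT (5 mg/ml) added for 4 h, supernatant removed, formazan dissolved in DMSO, OD read at 570 nm. Run in triplicate, mean ± SD (n = 3).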

A549 [13] = experiment: Antiproliferative activity against human A549 cells assessed as inhibition of cell growth at 0.5 uM incubated for 48 hrs in presence of methyl thioglycolate by MTT assay relative to control; type: functional; conditions: A549, 48 h, read-out: GI
A549 [14] = experiment: Induction of cell cycle arrest in human A549 cells assessed as accumulation at S phase at 0.8 uM incubated for 24 hrs by PI staining based flow cytometric analysis (reference value: 27.59%); type: functional; method in brief: as §1
[15] = Binding affinity to DTT in DMSO-d6 with retention of CA moiety at 0.02 mmol incubated for 20 mins in ultrasound by 1H NMR-spectroscopic analysis
A549 [16] = experiment: Induction of mitochondrial membrane potential loss in human A549 cells assessed as cells with depolarized mitochondria by measuring increase in J-monomer green fluorescence intensity at 0.2 uM incubated for 24 hrs by JC1 staining based fluorescence microscopic method (reference value: 1.5%); type: functional
[17] = biological target: T1, Hsp90 co-chaperone Cdc37 (Homo sapiens); experiment: Binding affinity to Cdc37 in human A549 cells assessed as inhibition of HSP90-Cdc37 interaction by measuring decrease in Akt phosphorylation level at 5 uM incubated for 12 hrs by Western blot analysis; type: cell-based
Method in brief: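 A549 cells seeded 5×10^5 per 6 cm dish, grown 12 h, then exposed to compound or DMSO for 12 h. Lysates adjusted to 3 mg/ml protein (BCA), run on 10% SDS-PAGE, immunoblotted for p-Akt and Cdk4. Band levels quantified against Hsp90 loading control. Three separate experiments, mean ± SD.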

CC1=C(O)C(=O)C=C2C1=CC=C1[C@@]2(C)CC[C@@]2(C)[C@@H]3C[C@](C)(C(=O)OCCCOC(=O)/C=C(\C#N)c4ccc(F)cc4)CC[C@]3(C)CC[C@]12C
Activity (A549 [1]): 16% | Activity (A549 [2]): 67.51% | Activity (A549 [3]): Dose-dependent effect | inhibition [4]: Active | Activity (A549 [5]): 9.3% | Activity (A549 [6]): 16.9% | Activity (A549 [7]): 8.2% | Activity [8]: Active | Activity (A549 [9]): 2.2% | inhibition of growth at 1.5 µM (A549 [10]): 78.5% | inhibition [11]: Active | pIC50 (A549 [12]): 6.39 | inhibition of growth at 0.5 µM (A549 [13]): 68.3% | Activity (A549 [14]): 23.85% | Activity [15]: Active | Activity (A549 [16]): 15.7% | inhibition [17]: Active
